CSC inhib: blocks cancer stem cells; cancer stem cell-like cells viability, luminescence; actives 1.1% (n = 300,000); inhibition, % at 7.5 µM; in the data active = inhibition above about 75%; inconclusive = no clear call, values can overlap the other calls; tested in HMLE shEcad cells
Mdm2 MdmX PPI: inhibitors of human Mdm2/MdmX interaction; inhibition, % at 8 µM; O15151+Q00987; actives 3% (n = 330,000); SaOS-2 split-luciferase Mdm2/MdmX complementation, luminescence;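 active = inhibition of at least 50% at 8 µM in the primary screen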
Target sequence (O15151 whole entry, looked up): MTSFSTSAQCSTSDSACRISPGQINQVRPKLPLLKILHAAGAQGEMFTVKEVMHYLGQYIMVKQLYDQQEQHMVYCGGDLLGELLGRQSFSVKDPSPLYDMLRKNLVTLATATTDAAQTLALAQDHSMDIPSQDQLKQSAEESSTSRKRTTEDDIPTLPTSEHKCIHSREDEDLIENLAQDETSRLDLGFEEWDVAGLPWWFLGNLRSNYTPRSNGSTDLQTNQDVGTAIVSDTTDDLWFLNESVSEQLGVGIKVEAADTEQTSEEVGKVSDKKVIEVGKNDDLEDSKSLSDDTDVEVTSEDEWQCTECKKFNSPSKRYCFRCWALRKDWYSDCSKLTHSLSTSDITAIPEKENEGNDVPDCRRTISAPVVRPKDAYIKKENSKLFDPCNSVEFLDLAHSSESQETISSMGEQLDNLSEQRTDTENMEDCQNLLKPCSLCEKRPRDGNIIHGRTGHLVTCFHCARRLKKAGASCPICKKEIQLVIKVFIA
Target sequence (Q00987 whole entry, looked up): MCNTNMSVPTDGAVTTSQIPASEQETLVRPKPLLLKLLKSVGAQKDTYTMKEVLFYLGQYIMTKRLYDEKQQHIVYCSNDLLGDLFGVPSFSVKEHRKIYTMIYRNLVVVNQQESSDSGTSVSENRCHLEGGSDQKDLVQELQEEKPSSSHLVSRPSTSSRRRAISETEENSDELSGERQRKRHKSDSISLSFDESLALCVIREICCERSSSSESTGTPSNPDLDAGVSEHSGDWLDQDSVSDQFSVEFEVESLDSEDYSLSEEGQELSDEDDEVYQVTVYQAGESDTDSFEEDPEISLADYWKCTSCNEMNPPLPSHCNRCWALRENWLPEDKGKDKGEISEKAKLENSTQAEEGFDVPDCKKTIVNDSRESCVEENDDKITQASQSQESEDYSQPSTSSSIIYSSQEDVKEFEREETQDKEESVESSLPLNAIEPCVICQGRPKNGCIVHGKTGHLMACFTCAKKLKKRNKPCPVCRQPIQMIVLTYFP
T cruzi inh: blocks replication of Trypanosoma cruzi; T. cruzi beta-gal in NIH3T3, luminescence, 90 h; inhibition, % (concentration not given with the values); actives 1.4% (n = 300,000); AID 1885;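 active = mean inhibition across valid replicates above about 55%, limit read from the data; inconclusive = mean below that limit but half or more replicates reach it; inactive = mean below it, under half of replicates reach it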;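 also: signal also drops with host cell toxicity which is not excluded here; 0% = plate median of DMSO wells and 100% = zero luminescence signal; higher percent means less beta-gal luminescence so fewer parasites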
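System: mouse NIH/3T3 fibroblasts infected with β-gal-expressing T. cruzi Tulahuen C4 / Input: NIH/3T3 cells, 5,000 per well / Buffer or medium: Low-serum DMEM with 2% FBS / Probe or stimulus: 5000 reporter trypomastigotes per well / Schedule: ≥90 h infection period, 3 h prior cell attachment / Measured by: GalScreen luminescence, 60 min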
SKKanGAS inh: blocks kanamycin growth of S. pyogenes SKKanGAS strain; BacTiter-Glo, 6 h; inhibition, % at 7.5 µM; actives 1.3% (n = 300,000); AID 1662;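 active = mean replicate score, as percent of positive control median, at least 50; inconclusive = mean below 50 but one replicate at or above 50; inactive = mean and every replicate below 50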;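 also: strain carries kanamycin resistance gene driven by streptokinase promoter and grows in 40 µg/ml kanamycin; loss of luminescence reflects streptokinase promoter inhibition or plain growth inhibition; 0% = median of DMSO wells and 100% = positive control at its reference dose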
Beta apoptosis: beta cell apoptosis inhibition. INS-1E cytokine-induced death, ATP luminescence, 48 h; percent of positive-control rescue, neutral wells zero. protection from apoptosis, % (test concentration not listed). actives 0.8% (n = 300,000). AID 435005;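 active = Every replicate reaches about 75%, or at least half do and their mean reaches it too, limit read from the data; inconclusive = At least half of replicates reach the limit but their mean does not; inactive = Under half of replicates reach the limit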;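 also: 0% = cytokine-treated negative control wells and 100% = positive control rescue; higher means more ATP so stronger rescue from cytokine killing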
L major viab: inhibitors of Leishmania major promastigote growth | Leishmania major promastigotes, resazurin fluorescence viability | inhibition, % at 10 µM | actives 9% (n = 200,000); in the data active = inhibition above about 50%;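 also: promastigotes grown with compound for 44 hours at 28 °C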
* hit, by the source's call; ? = inconclusive; · = no result given. The list is not random: actives were taken first. Their share in the collection is about 9.4%.

SMILES	CSC inhib	Mdm2 MdmX PPI	T cruzi inh	SKKanGAS inh	Beta apoptosis	L major viab
Cc1c(N/N=C(\C#N)C(=O)c2ccc(Cl)cc2)c(=O)n(-c2ccccc2)n1C	26	·	-5	100*	76*	-13
Nc1c(C(O)(C(F)(F)F)C(F)(F)F)ccc2ccccc12	·	·	2	-2	·	100*
C=CC[n+]1c(-c2ccccc2)csc1NC(C)(C)C	-2	1	-4	7	-1	3
Cc1cccc(NC(=O)c2ccc(N3CCCCC3)c([N+](=O)[O-])c2)n1	0	-139	11	-3	1	12
CCOc1ccccc1CNc1ccc(O)cc1	·	·	-12	9	·	22
COc1ccc2[nH]c(C)c(CCN(Cc3cccs3)C(=S)Nc3cccc(F)c3)c2c1	7	27	63*	17	0	50*
CCC1(c2ccc(F)cc2)NC(=O)N(CC(=O)Nc2ccc(-c3nc4ccc(C)cc4s3)cc2)C1=O (stereo not given)	22	-103	53	31	92*	8
CCOc1ccccc1N=C1SC(CC(=O)Nc2ccc(OC)cc2OC)C(=O)N1CCC1=CCCCC1 (stereo not given)	14	43	58*	12	76*	80*
O=C(O)c1ccccc1/C=N/Nc1ccc(S(=O)(=O)N2CCCC2)cc1[N+](=O)[O-]	41	15	4	-1	-7	·
CC1(C)S[C@@H]2C(C(=O)OCc3ccccc3)NC(=O)N2C1C(=O)OCc1ccccc1 (stereo not given in full)	-1	2	11	21	-10	·
Cc1ccc(CSc2nc3ccsc3c(=O)n2Cc2ccccn2)cc1	9	8	24	17	3	67*
CCCCN(C)C(=O)C1CCN(CCCc2ccccc2)CC1	-2	33	2	4	0	82*
COc1ccc(CN2CCNC(=O)C2CC(=O)NCCc2nc(C)c(C)s2)cc1C (stereo not given)	-9	19	2	-2	-4	·
Cc1ccc(S(=O)(=O)N2c3ccccc3OCC2C(C)(C)C)cc1 (stereo not given)	40	18	29	58*	·	13
CCOC(=O)C1(CCOc2ccccc2)CCN(Cc2ccc(-n3cccn3)cc2)CC1	51	45	42	-18	11	90*
O=C(O)c1ccc(N/N=C/c2ccncc2)cc1	-9	12	-1	2	-1	·
Oc1ccc(C2=NNC(c3ccc(O)cc3)=NN2)cc1	-14	6	-1	0	-2	·
CCOC(=O)C1CN(S(=O)(=O)c2cccs2)c2ccc(CC(=O)OC)cc2O1 (stereo not given)	-5	6	-15	-5	-3	·
Cc1ccc(OCCNCc2ccccc2)c(C)c1	-14	16	8	2	3	·
Oc1ccc(-c2csc(-c3cccnc3)n2)cc1O	54	2	-14	-3	-11	·
O=C(CNC(=O)c1ccc(S(=O)(=O)N2CCCC2)cc1)N/N=C/c1ccccc1	-1	2	-7	3	-10	87*
O=C(CNc1ccccc1F)Nc1cccc2ccccc12	-5	25	-8	-1	0	·
Cc1ccc(C(=O)Nc2ccccc2C(=O)N2CCCC2)cc1[N+](=O)[O-]	5	-4	-5	-10	-1	58*
CC(C)N(CC#CCC(O)(c1ccccc1)c1ccccc1)C(C)C	4	32	-5	0	-2	88*
COc1ccc(S(=O)(=O)Nc2ccc(S(=O)(=O)Nc3ccc(F)cc3)cc2)cc1C	12	2	-1	44	1	8
SMILES	CSC inhib	Mdm2 MdmX PPI	T cruzi inh	SKKanGAS inh	Beta apoptosis	L major viab
COc1ccc(/C=C/CN2CCC(n3nccc3NC(=O)C3CC3)CC2)cc1	-8	1	0	-1	-2	·
O=C(CSc1nnnn1-c1ccccc1)Nc1ncc(Cc2cc(Cl)ccc2Cl)s1	3	38	3	7	-5	11
CC1(C)C2CC=C(/C=N/NC(=O)c3ccccc3Br)C1C2 (stereo not given)	-16	-1	16	6	-5	100*
COc1ccc([N+](=O)[O-])cc1N(CC(=O)N1CCCC1)S(C)(=O)=O	-8	7	5	5	-2	-9
C=CCOc1c(OC)cc(/C=N/Nc2cccc(C(=O)O)c2)c(Br)c1Br	31	·	10	28	-10	-7
CCOC(=O)/C(=N\Nc1ccccc1)c1csc(Nc2ccc(C)cc2)n1	74	11	60*	3	5	6
COc1cccc(/C=N/NC(=O)CSc2nnc(C)n2-c2ccccc2)c1O	77*	28	-17	16	11	9
COc1cc(-n2c(-c3ccccc3)n[nH]c2=S)c(OC)cc1Cl	-9	-23	3	-6	-2	59*
Cc1ccc(CCC(=O)Nc2ccc(CC(=O)O)cc2)o1	1	-4	?	2	-2	·
Cc1cccc(N2CC(C(=O)O)CC2=O)c1C (stereo not given)	-12	-11	-8	7	-2	·
OCCC1CN(Cc2cccn2-c2cccnc2)CCN1C1CCCCC1 (stereo not given)	1	0	-4	-6	-4	-1
CCc1nc2oc3ccccc3c(=O)c2cc1C(=O)OC	2	·	1	-2	4	·
O=C(CSc1nc2ccccc2c(=O)n1-c1ccc(OC(F)F)cc1)NCc1cccs1	5	-21	13	5	11	-6
O=C(NCCCN1CCOCC1)c1ccc(Sc2ccc(F)cc2)c([N+](=O)[O-])c1	46	17	61*	-6	3	100*
COc1cc(CC(=O)NCc2ccc3c(c2)OCO3)cc(OC)c1OC	-21	27	-14	-5	3	7
O=C1NN(c2ccccc2)C(=O)/C1=C\c1ccccc1	8	1	2	11	-5	·
CCOC(=O)N1CCN(CCC(=O)Nc2ccc(C)c(Br)c2)CC1	-5	12	-2	-1	-5	73*
O=[N+]([O-])c1ccccc1CNc1ccc(F)c(Cl)c1	-7	28	-4	19	-1	-2
COC(=O)c1ccc(CN2CCN(C3CCCC3)C(CCO)C2)cc1 (stereo not given)	-3	24	-2	-16	-1	56*
O=C(CSc1nc(-c2ccc(F)cc2)nc2ccc(F)cc12)Nc1cccc(C(=O)O)c1	-2	1	1	68*	0	-3
CCC1CCCCN1S(=O)(=O)c1ccc2c(c1)CCN2C(C)=O (stereo not given)	-3	26	-6	-6	0	·
COc1ccc(CN2CCN(C(=O)C3CCC(CNS(=O)(=O)c4ccc(C)cc4)CC3)CC2)c(OC)c1OC (stereo not given)	·	15	57*	-2	9	7
COc1cc(/C=C/C(=O)OC(C)C(=O)Nc2c(C)n(C)n(-c3ccccc3)c2=O)ccc1OCC#N (stereo not given)	-3	8	12	-10	3	-16
OC(COc1cccc2ccccc12)CN1CCN(c2ccccc2Cl)CC1 (stereo not given)	114*	·	8	?	-11	·
Cn1c(=O)c(C(=O)NNC(=O)c2ccccc2Br)c(O)c2ccccc21	-1	46	-3	75*	5	·
COc1ccccc1C(=O)NC1CCN(C(=O)Nc2ccc(C)cc2)CC1	1	24	-11	-2	-3	·
CCN(CC)S(=O)(=O)c1ccc(-c2nnc(SCC(=O)N3c4ccccc4CC3C)n2CC)cc1 (stereo not given)	-8	5	24	10	·	91*
O=C(OCc1ccc(COC(=O)c2ccc(O)cc2)cc1)c1ccc(O)cc1	7	9	5	58*	-1	·
